In ChEMBL document CHEMBL3525925, “In vitro studies on the oxidative metabolism of 20(s)-ginsenoside Rh2 in human, monkey, dog, rat, and mouse liver microsomes, and human liver s9” (Drug Metab Dispos, 2012):

Columns and labels:
[1] = Oral bioavailability in Wistar rat at 25 mg/kg; type: ADME, organism-based; conditions: in vivo
[2] = Oral bioavailability in beagle dog at 8 mg/kg; type: ADME, organism-based, Canis lupus familiaris; conditions: in vivo
Liver = assay: Drug uptake in rat liver at 50 mg/kg, po; type: ADME, organism-based; parameters: dose 50 mg/kg, route oral; conditions: in vivo, read-out: Drug uptake
[3] = Drug excretion in rat urine at 50 mg/kg, po; type: ADME, organism-based; parameters: dose 50 mg/kg, route oral; conditions: in vivo
[4] = Drug excretion in rat feces at 50 mg/kg, po; type: ADME, organism-based; parameters: dose 50 mg/kg, route oral; conditions: faeces, read-out: Drug excretion
[5] = Drug excretion in rat bile at 50 mg/kg, po; type: ADME, organism-based; parameters: dose 50 mg/kg, route oral; conditions: read-out: Drug excretion
Liver microsome [6] = assay: Drug metabolism in human liver microsomes assessed as oxidative metabolism at 10 uM in presence of 0.1 uM alpha-naphthoflavone CYP1A2 inhibitor; type: ADME
Procedure, shortened: (§1)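 Pooled human liver microsomes (1 mg/ml, mixed-gender, 50 donors), 10 µM Rh2, 2 mM NADPH and selective inhibitor in 100 mM potassium phosphate pH 7.4; 37°C, 60 min; ice-cold acetonitrile stop; uninhibited controls; duplicates; formation of M1-2, M1-3 and M1-4+M1-5 quantified by LC/ion-trap MSn.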

Liver microsome [7] = assay: Drug metabolism in human liver microsomes assessed as oxidative metabolism at 10 uM in presence of 2 uM quinidine CYP2D6 inhibitor; type: ADME; procedure, shortened: as §1
Liver microsome [8] = assay: Drug metabolism in human liver microsomes assessed as oxidative metabolism at 10 uM in presence of 60 uM chlormethiazole CYP2E1 inhibitor; type: ADME; procedure, shortened: as §1
Liver microsome [9] = assay: Drug metabolism in human liver microsomes assessed as oxidative metabolism at 10 uM in presence of 10 uM ketoconazole CYP3A inhibitor; type: ADME; procedure, shortened: as §1
Cytochrome P450 1A2 = molecular target: T1, Cytochrome P450 1A2 (Homo sapiens, UniProt P05177); assay: Drug metabolism in human recombinant CYP1A2 mediated oxidative metabolism at 10 uM; type: ADME; conditions: recombinant enzyme
T1 sequence (P05177 whole entry): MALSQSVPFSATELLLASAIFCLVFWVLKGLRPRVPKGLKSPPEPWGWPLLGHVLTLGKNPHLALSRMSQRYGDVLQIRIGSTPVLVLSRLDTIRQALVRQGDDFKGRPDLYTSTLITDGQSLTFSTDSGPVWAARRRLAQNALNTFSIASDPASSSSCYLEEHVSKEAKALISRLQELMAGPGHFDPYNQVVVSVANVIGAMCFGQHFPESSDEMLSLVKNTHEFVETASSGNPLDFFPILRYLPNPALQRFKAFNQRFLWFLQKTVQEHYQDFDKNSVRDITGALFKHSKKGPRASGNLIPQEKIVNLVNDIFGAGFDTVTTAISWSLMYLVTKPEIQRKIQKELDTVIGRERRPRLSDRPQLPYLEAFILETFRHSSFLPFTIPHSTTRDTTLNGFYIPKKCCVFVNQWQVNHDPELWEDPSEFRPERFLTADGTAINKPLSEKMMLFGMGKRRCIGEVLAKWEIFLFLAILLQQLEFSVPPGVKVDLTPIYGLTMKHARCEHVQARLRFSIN
Procedure, shortened: (§2)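 Recombinant human P450 at 50 nM incubated with 10 µM Rh2 and 2 mM NADPH in 100 mM potassium phosphate pH 7.4, 37°C, 60 min; ice-cold acetonitrile stop; duplicates; metabolites detected by LC/ion-trap MSn.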

Cytochrome P450 1B1 = molecular target: T2, Cytochrome P450 1B1 (Homo sapiens, UniProt Q16678); assay: Drug metabolism in human recombinant CYP1B1 mediated oxidative metabolism at 10 uM; type: ADME; conditions: recombinant enzyme; procedure, shortened: as §2
T2 sequence (Q16678 whole entry): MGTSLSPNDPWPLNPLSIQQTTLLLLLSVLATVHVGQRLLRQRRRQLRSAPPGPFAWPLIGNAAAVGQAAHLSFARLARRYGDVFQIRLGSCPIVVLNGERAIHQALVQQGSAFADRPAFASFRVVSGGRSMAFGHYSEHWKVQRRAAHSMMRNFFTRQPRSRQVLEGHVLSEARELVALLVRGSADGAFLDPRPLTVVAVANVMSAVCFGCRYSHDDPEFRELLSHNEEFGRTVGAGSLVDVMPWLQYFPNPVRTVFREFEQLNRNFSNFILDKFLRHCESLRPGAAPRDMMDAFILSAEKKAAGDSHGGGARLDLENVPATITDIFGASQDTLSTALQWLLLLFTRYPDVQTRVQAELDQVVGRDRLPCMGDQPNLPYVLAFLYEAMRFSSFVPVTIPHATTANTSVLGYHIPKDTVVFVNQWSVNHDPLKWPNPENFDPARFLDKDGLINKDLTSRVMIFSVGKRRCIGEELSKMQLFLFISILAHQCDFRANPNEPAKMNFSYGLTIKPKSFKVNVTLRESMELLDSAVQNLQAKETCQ

Cytochrome P450 2B6 = molecular target: T3, Cytochrome P450 2B6 (Homo sapiens, UniProt P20813); assay: Drug metabolism in human recombinant CYP2B6 mediated oxidative metabolism at 10 uM; type: ADME; conditions: recombinant enzyme; procedure, shortened: as §2
T3 sequence (P20813 whole entry): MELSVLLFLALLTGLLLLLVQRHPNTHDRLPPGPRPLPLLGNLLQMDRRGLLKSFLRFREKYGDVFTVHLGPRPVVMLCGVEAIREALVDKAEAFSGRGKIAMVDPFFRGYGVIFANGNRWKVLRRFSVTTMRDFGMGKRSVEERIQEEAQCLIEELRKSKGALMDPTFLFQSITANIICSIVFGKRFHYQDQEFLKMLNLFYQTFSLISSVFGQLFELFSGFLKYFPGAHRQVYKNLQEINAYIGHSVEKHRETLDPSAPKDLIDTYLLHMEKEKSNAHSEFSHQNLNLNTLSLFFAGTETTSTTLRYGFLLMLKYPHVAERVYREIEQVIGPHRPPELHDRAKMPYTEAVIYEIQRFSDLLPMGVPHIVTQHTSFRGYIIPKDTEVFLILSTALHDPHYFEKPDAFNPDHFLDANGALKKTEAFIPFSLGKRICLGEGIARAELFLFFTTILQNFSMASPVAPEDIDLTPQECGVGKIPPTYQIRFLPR

Cytochrome P450 2C9 = Cytochrome P450 2C9 (Homo sapiens, UniProt P11712); assay: Drug metabolism in human recombinant CYP2C9 mediated oxidative metabolism at 10 uM; type: ADME; conditions: recombinant enzyme; procedure, shortened: as §2
Cytochrome P450 2D6 = Cytochrome P450 2D6 (Homo sapiens, UniProt P10635); assay: Drug metabolism in human recombinant CYP2D6 mediated oxidative metabolism at 10 uM; type: ADME; conditions: recombinant enzyme; procedure, shortened: as §2
Cytochrome P450 2E1 = Cytochrome P450 2E1 (Homo sapiens, UniProt P05181); assay: Drug metabolism in human recombinant CYP2E1 mediated oxidative metabolism at 10 uM; type: ADME; conditions: recombinant enzyme; procedure, shortened: as §2
Cytochrome P450 2E1, sequence (P05181 whole entry): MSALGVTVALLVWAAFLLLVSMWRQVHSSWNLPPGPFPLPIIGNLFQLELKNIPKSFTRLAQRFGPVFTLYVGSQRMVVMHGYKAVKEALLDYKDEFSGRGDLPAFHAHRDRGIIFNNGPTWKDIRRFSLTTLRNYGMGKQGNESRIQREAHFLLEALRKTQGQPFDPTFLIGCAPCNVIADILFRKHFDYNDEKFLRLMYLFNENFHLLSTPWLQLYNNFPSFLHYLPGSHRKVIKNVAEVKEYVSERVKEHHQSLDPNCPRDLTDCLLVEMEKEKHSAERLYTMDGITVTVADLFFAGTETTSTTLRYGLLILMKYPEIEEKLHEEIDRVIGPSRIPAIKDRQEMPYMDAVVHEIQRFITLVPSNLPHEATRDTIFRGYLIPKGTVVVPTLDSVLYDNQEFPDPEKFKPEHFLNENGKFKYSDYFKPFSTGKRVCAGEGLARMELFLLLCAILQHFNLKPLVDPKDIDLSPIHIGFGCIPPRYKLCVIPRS

Cytochrome P450 2C9, sequence (P11712 whole entry): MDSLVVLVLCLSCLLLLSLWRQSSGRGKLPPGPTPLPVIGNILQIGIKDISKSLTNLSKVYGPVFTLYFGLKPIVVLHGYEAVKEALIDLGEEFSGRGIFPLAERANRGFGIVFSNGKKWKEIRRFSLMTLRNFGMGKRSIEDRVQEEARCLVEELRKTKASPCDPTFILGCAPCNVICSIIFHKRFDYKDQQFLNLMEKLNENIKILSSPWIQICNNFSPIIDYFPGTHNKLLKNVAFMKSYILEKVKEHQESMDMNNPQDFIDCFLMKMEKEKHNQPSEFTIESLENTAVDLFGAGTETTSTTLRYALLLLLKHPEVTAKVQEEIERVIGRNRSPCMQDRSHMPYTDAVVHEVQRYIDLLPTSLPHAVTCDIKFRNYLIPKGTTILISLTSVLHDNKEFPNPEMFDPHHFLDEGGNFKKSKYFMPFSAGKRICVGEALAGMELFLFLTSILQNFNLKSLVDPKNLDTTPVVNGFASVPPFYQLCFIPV
Cytochrome P450 2D6, sequence (P10635 whole entry): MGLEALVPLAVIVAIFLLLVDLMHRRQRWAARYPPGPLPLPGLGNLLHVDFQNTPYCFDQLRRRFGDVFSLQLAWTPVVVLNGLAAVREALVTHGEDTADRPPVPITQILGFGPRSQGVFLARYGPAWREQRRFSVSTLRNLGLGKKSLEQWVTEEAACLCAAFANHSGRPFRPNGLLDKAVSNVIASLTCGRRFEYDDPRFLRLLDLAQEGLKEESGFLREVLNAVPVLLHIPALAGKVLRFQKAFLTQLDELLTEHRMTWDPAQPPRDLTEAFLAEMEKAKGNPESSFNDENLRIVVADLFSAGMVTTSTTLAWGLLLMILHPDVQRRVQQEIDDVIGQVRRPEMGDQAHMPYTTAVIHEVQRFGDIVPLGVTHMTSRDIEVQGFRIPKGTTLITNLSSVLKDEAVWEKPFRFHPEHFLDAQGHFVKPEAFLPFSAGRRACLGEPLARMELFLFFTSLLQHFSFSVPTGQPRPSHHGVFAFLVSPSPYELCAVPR

## CC(C)=CCC[C@](C)(O)[C@H]1CC[C@]2(C)[C@@H]1[C@H](O)C[C@@H]1[C@@]3(C)CC[C@H](O[C@@H]4O[C@H](CO)[C@@H](O)[C@H](O)[C@H]4O)C(C)(C)[C@@H]3CC[C@]12C [GINSENOSIDE RH2]
[1]
  bioavailability: 28%
[2]
  bioavailability: 55%
Liver
  concentration: 60 µM
[3]
  Drug excretion: metabolite_not_detected
[4]
  dose excreted: < 10%
[5]
  dose excreted: < 10%
Liver microsome [6]
  Drug metabolism: metabolite_detected
Liver microsome [7]
  Drug metabolism: metabolite_detected
Liver microsome [8]
  Drug metabolism: metabolite_detected
Liver microsome [9]
  Drug metabolism: metabolite_not_detected
Cytochrome P450 1A2
  Drug metabolism: metabolite_not_detected
Cytochrome P450 1B1
  Drug metabolism: metabolite_not_detected
Cytochrome P450 2B6
  Drug metabolism: metabolite_not_detected
Cytochrome P450 2C9
  Drug metabolism: metabolite_not_detected
Cytochrome P450 2D6
  Drug metabolism: metabolite_not_detected
Cytochrome P450 2E1
  Drug metabolism: metabolite_not_detected
